A selection: hits, their analogues and other compounds. The true share with any hit is near 1.8%.
SUMO1 PPI mod = modulators of human SUMO1-mediated protein-protein interactions. inhibition, % at 20 µM. SUMO1 binding to a labelled peptide, TR-FRET, 1 h. P63165. actives 0.33% (n = 360,000); in the data active = inhibition above about 37%
DNMT1 block = blocks human DNA methyltransferase DNMT1. DNMT1 molecular beacon, Hinp1I cleavage, fluorescence. P26358. inhibition (reported as % activation of signal), % at 10 µM. AID 588458. actives 0.83% (n = 360,000); in the data active = inhibition above about 50%
STEP block = inhibitors of human striatal-enriched phosphatase STEP. actives 0.25% (n = 360,000). recombinant STEP, OMFP fluorogenic substrate, fluorescence. inhibition, % at 20 µM. P54829;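 active = inhibition at 20 µM, scaled per plate between control wells, above about 37%, limit read from the data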;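 note: 0% = DMSO with enzyme and substrate and 100% = substrate only without enzyme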
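Material: STEP (striatal-enriched tyrosine phosphatase) enzyme, cell-free; Compound dosing: 20 µM single dose in 1% DMSO; Technique: fluorescence read at 480 nm ex / 540 nm em; Times: reaction 20 min, ambient temperature; Medium: 50 mM Bis-Tris pH 6.0 with 2.5 mM DTT and 0.005% Tween 20; Also added: OMFP at 25 µM.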
Scp1 inh = Scp-1 (human) phosphatase inhibition; Recombinant Scp1, phosphopeptide, malachite green phosphate absorbance; inhibition, % at 20 µM; actives 0.88% (n = 340,000);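 active = inhibition above about 50% at 20 µM, limit read from the data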;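 note: plate controls were DMSO wells with enzyme for no effect and wells lacking enzyme for full effect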
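Material – SCP-1 phosphatase catalytic domain, residues 76-261 · Buffer or medium – Acidic Tris acetate buffer with magnesium and detergent · Also added – Phospho 17-mer peptide substrate · Compound – single 20 µM dose, 1% DMSO · Times – 45 min room-temperature reaction, 5 min colour, 30 min stabiliser · Technique – Phosphate-binding colour reagent, absorbance read at 630 nm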
LMPTP inh = blocks human LMPTP phosphatase; recombinant LMPTP-A, OMFP fluorogenic substrate, fluorescence intensity; inhibition, % at 20 µM; actives 0.22% (n = 360,000);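 active = compounds that cut the enzyme signal by at least half of the control window in the single-dose screen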;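 note: plate controls were DMSO wells with enzyme plus substrate for no effect and substrate without enzyme for full effect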
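Test system – LMPTP-A phosphatase enzyme · Quantity – 0.625 nM LMPTP-A final · Reagent – OMFP substrate, 400 µM final · Dosing – one test concentration per compound, 20 µM, with 3% DMSO overall · Timing – 50 min enzyme reaction at room temperature, protected from light · Detection – fluorescence intensity · Controls – substrate-only low control, DMSO enzyme-plus-substrate high control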
Scp1 confirm = confirmation of human Scp-1 phosphatase inhibitors. AID 540281. actives 61% (n = 2,500). recombinant SCP-1 catalytic domain, phosphate release, malachite green absorbance. inhibition, % at 20 µM. shares compounds with Scp1 inh;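 note: plate controls were DMSO with enzyme for no effect and buffer wells lacking enzyme for full effect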
MG interference = colorimetric interference in Scp-1 counter-screen | shares compounds with Scp1 inh | Colorimetric interference counterscreen, malachite green absorbance 630 nm | apparent inhibition (interference), % at 20 µM | 2,500 tested, under 10 active;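 note: compounds added after enzyme reaction finished so only phosphate colour detection is probed; plate controls were DMSO wells with completed Scp-1 reaction for no effect and substrate wells lacking enzyme for full effect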
Scp-1 Tm shift = validation of human Scp-1 inhibitors by thermal shift binding | thermal shift relative to vanadate control, % at 40 µM | actives 25% (n = 1,500) | shares compounds with Scp1 inh | Recombinant SCP1, Sypro Orange thermal shift Tm;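 active = substances whose mean melting-temperature shift, as a percentage of the reference inhibitor's shift, reaches about 5.3%, limit read from the data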;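 note: 0% = Tm of DMSO wells and 100% = Tm with sodium orthovanadate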
* marks the source's active call; other numbers are inactive results; x = not tested or not shown.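 Rule for the calls, unless noted: active = inhibition of at least 30% at 20 µM; inactive = the rest.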

SMILES	SUMO1 PPI mod	DNMT1 block	STEP block	Scp1 inh	LMPTP inh	Scp1 confirm	MG interference	Scp-1 Tm shift
COc1ccc(NC(=O)N(C)C[C@H]2OCCCC[C@H](C)Oc3ccc(NC(=O)Nc4ccc5c(c4)OCO5)cc3C(=O)N([C@@H](C)CO)C[C@@H]2C)cc1	8.8	-17.0	2.9	x	1.6	x	x	x
CCCNC(=O)C1(C)CCCN(C(=O)c2ccc(F)c(Cl)c2)C1 (configuration not stated)	1.6	13.0	-1.0	x	-1.2	x	x	x
O=C(COc1ncnc2sccc12)N1CCN(C(=O)c2ccco2)CC1	46.5*	35.4	7.1	91.5*	5.5	63.9*	-20.2	1.8
Cc1ccc(S(=O)(=O)CCC(=O)Nc2cccc(C)c2)cc1	1.2	-1.6	-3.0	-3.9	-2.6	x	x	x
CSc1nnc(C)c(/C=C/Nc2ccc(F)cc2F)n1	-10.6	-16.9	1.5	55.0*	0.1	65.7*	-7.9	-18.7
CCOc1ccc(NC(=O)C2CCCN2C(=O)Oc2ccccc2)cc1 (configuration not stated)	2.9	1.1	-1.0	54.2*	-1.0	19.6	-7.9	x
Cn1cnc(C(=O)N2CCc3ccccc3C2)c1C(=O)N1CCc2ccccc2C1	-3.1	15.6	-1.9	95.3*	-0.2	83.3*	-17.5	-11.7
Cc1cc(=O)oc2cc(NC(=O)c3cc(F)ccc3F)ccc12	16.6	17.8	18.6	85.8*	17.3	62.3*	-11.7	-28.9
CCOC(=O)c1cc(-c2ccc(OC)cc2)nn1-c1ccccc1C(=O)O	69.3*	28.4	25.1	61.4*	10.8	42.1*	-7.9	-5.9
N#Cc1ccc(C(=O)N2CCCCC2c2cc(C(=O)NCc3ccccc3)no2)cc1 (configuration not stated)	1.3	-2.0	-1.9	x	-1.0	x	x	x
CCN(CC)CC(=O)Nc1cccc2c1C(=O)c1ccccc1C2=O	-14.5	25.5	1.5	-4.0	0.8	x	x	x
CN(C)c1cccc(N=C2C=C(N3CCOCC3)CC(C)(C)C2)c1	-2.6	-2.8	-3.3	98.9*	-2.1	79.2*	-18.0	-10.4
COc1cccc(/C=N/n2c(C3CCCCC3)n[nH]c2=S)c1	0.5	-0.5	6.0	-4.2	0.7	x	x	x
Nc1cc(C(=O)OCC(=O)c2ccc(CC(=O)N3CCOCC3)s2)ccc1Cl	-9.3	1.8	2.5	54.2*	8.2	39.4*	-15.8	6.2*
CCN1C(=NCC2CC2)N[C@@H](c2cccc(C(F)(F)F)c2)C(C(=O)OC)=C1C	-7.2	3.5	-0.2	50.1*	-0.2	-14.4	-13.4	x
CCN(CC(=O)NC1CCCCC1)S(=O)(=O)c1ccc(Cl)cc1	1.1	4.5	0.6	63.5*	1.2	-8.4	-6.2	x
Cc1ccc(NC(=O)CC2C(=O)NCCN2C(=O)c2ccc(F)cc2)cc1 (configuration not stated)	1.5	0.8	-1.7	-4.2	-0.8	-3.4	-11.4	x
O=C(OC1CCOC1=O)c1ccc(Cl)c(S(=O)(=O)N2CCOCC2)c1 (configuration not stated)	10.3	25.5	15.0	52.7*	4.8	27.1	-18.9	x
Cc1cc(C)c2c(n1)SCC(=O)N2CC(=O)Nc1c(C)cccc1C	6.5	4.0	2.8	52.4*	-1.8	-14.2	-11.5	x
COC(=O)C1CCN(S(=O)(=O)c2cc3c4c(c2)CCN4C(=O)CC3)CC1	5.6	5.7	1.6	1.2	0.7	x	x	x
CCCCN1CC(COCc2ccccc2)Oc2cc(Br)ccc2S1(=O)=O (configuration not stated)	7.4	0.8	3.2	-12.4	3.6	x	x	x
Cc1ccc(NC(=O)CSc2nc(-c3ccco3)nc3cc(=O)[nH]n23)c(Cl)c1	11.0	32.9	8.6	70.8*	4.4	48.1*	-15.3	-2.1
N#C/C(=C\c1ccc(O)c(O)c1)C(=O)c1ccc(O)c(O)c1	-32.3	14.7	2.0	1.3	16.7	x	x	x
CC(C)OCCOc1ccc2oc(-c3ccco3)cc(=O)c2c1	-11.8	28.1	36.4	61.3*	14.7	59.9*	-17.8	-16.7
CCN1C(=NCCOC)N[C@@H](c2cccc(C(F)(F)F)c2)C(C(=O)OC)=C1C	-1.9	2.1	2.0	56.1*	-1.7	5.1	-9.3	x
SMILES	SUMO1 PPI mod	DNMT1 block	STEP block	Scp1 inh	LMPTP inh	Scp1 confirm	MG interference	Scp-1 Tm shift
O=C(Nc1cc2c(cc1Cl)OCCCO2)c1ccco1	-2.1	10.7	0.9	50.0	-0.4	-21.8	-21.9	x
COc1cc2ccccc2cc1C(=O)NC(=S)Nc1ccc(C(=O)O)cc1	6.9	2.6	9.5	61.2*	38.9	51.6*	-14.2	-14.1
COc1cccc(C(=O)Nc2ccccc2C(=O)N2CCCC2)c1	-0.7	-3.3	3.3	-6.7	-0.3	x	x	x
O=C(O)c1ccc(-c2nn3c(=O)cc(N4CCNCC4)nc3s2)cc1	1.6	0.3	-1.8	x	-2.4	x	x	x
CC(=O)N1CCN(c2ccc(NC(=O)c3cc4ccccc4o3)cc2)CC1	-1.6	-1.2	5.5	-3.7	-0.1	x	x	x
COc1ccccc1CNc1nc(NCc2ccccc2OC)c2sccc2n1	-5.7	-11.9	1.2	x	22.6	x	x	x
O=C(O)c1ccc2c(=O)n3c(nc2c1)/C(=C/c1ccc(Cl)c(Cl)c1)CC3	-0.9	7.1	7.2	55.0*	0.1	11.7	-7.6	x
Cc1ccccc1NC(=O)CN1C(=O)S/C(=C\c2ccc(-c3cc(C(=O)O)ccc3C)o2)C1=O	11.2	30.4	5.9	97.8*	47.5	68.9*	-15.8	-483.5
O=C(N/N=C/C(Cl)=C/c1ccccc1)c1ccc2c(c1)OCO2	1.8	8.2	37.5	101.0*	56.2*	53.1*	-17.5	-15.0
O=C(O)c1ccc(COc2ccccc2/C=C2/NC(=O)N(c3cccc(Cl)c3)C2=O)cc1	-2.7	0.4	2.8	66.2*	19.4	65.1*	-15.1	3.2
C[N+]1(CCOc2ccc([N+](=O)[O-])cc2)CCOCC1	-12.6	2.8	-1.3	105.5*	-3.0	84.6*	-10.9	-11.5
CCN(CC)c1ccc(-c2sc(Nc3ccccc3)n[n+]2-c2ccc(F)cc2)cc1	-27.7	15.9	-6.7	-1.9	0.4	x	x	x
O=C(O)c1ccc2c(=O)n3c(nc2c1)/C(=C/c1cccc(O)c1)CC3	-1.3	-0.2	1.8	-0.5	0.1	x	x	x
O=C(O)c1ccc(-c2ccc(/C=C3\NC(=O)N(Cc4ccc(Cl)cc4)C3=O)o2)cc1	19.1	18.9	2.5	42.1	6.1	x	x	x
COc1ccc(C(O)c2ncc(-c3ccccc3OC)[nH]2)cc1F (configuration not stated)	3.2	-3.5	1.0	x	0.3	x	x	x

High-throughput results (PubChem)
